Laboratory results published in ChEMBL document CHEMBL4346653, “A2B Adenosine Receptor Antagonists with Picomolar Potency” (J Med Chem, 2019).
Converted amounts (≈) assume the structure as drawn.

Assays:
Adenosine receptor A2b [1] = molecular target: T1, Adenosine receptor A2b (Homo sapiens, UniProt P29275); assay: Displacement of [3H]PSB-603 from recombinant human A2B adenosine receptor expressed in CHO cell membranes measured after 75 mins in presence of adenosine deaminase by liquid scintillation counting method
T1 sequence (P29275 whole entry): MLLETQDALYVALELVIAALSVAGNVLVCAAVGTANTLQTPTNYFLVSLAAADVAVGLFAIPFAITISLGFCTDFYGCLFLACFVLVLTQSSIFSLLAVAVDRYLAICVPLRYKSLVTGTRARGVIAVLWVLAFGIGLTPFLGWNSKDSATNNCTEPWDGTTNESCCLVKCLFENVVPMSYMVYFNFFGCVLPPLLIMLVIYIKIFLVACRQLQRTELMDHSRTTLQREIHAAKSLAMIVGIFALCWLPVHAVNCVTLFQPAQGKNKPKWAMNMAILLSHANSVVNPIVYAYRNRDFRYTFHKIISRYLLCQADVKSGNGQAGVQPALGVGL
In short: (§1)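 Competition binding on membranes of cells recombinantly expressing the human receptor (CHO or HEK cells), with tritiated radioligand per subtype: [3H]PSB-603 for A2B, [3H]MSX-2 for A2A, [3H]CCPA for A1, [3H]PSB-11 for A3. Ki ± SEM from n = 3, some from extrapolated curves. Weak binders are reported as % inhibition of radioligand binding at 1 μM.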

Adenosine receptor A2a [2] = molecular target: T2, Adenosine receptor A2a (Homo sapiens, UniProt P29274); assay: Displacement of [3H]MSX-2 from recombinant human A2A adenosine receptor expressed in CHO cell membranes measured after 30 mins in presence of adenosine deaminase by liquid scintillation counting method; in short: as §1
T2 sequence (P29274 whole entry): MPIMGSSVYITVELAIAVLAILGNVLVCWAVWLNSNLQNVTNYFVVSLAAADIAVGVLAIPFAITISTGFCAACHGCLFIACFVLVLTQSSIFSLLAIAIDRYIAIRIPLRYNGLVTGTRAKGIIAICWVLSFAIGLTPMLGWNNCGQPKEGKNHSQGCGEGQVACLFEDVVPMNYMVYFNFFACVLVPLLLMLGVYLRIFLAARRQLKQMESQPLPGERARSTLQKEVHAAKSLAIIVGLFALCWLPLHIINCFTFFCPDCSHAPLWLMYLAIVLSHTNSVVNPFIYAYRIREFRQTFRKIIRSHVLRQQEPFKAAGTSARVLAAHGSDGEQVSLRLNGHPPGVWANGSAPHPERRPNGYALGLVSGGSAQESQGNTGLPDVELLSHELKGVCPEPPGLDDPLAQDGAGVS

Adenosine receptor A1 [3] = molecular target: T3, Adenosine receptor A1 (Homo sapiens, UniProt P30542); assay: Displacement of [3H]CCPA from recombinant human A1 adenosine receptor expressed in CHO cell membranes measured after 90 mins in presence of adenosine deaminase by liquid scintillation counting method; in short: as §1
T3 sequence (P30542 whole entry): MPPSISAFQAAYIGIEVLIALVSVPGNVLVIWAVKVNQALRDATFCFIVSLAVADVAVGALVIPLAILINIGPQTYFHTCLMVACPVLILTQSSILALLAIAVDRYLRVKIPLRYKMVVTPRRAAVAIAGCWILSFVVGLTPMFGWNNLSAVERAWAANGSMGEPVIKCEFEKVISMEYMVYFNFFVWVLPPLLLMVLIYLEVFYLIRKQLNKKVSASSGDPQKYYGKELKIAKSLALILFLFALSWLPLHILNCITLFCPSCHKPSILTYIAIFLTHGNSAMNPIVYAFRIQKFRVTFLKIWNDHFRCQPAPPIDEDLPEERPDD

Adenosine receptor A3 [4] = molecular target: T4, Adenosine receptor A3 (Homo sapiens, UniProt P0DMS8); assay: Displacement of [3H]PSB-11 from recombinant human A3 adenosine receptor expressed in CHO cell membranes measured after 45 mins in presence of adenosine deaminase by liquid scintillation counting method; in short: as §1
T4 sequence (P0DMS8 whole entry): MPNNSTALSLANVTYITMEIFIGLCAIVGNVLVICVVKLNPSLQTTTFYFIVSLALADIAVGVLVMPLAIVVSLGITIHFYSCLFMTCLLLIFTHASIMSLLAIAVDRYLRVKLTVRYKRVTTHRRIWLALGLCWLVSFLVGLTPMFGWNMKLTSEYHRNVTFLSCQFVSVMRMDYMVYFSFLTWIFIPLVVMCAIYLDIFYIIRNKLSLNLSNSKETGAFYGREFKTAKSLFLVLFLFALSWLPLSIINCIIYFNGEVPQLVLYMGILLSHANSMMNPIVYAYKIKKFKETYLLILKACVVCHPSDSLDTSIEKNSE

Adenosine receptor A2a [5] = molecular target: T2, Adenosine receptor A2a; assay: Displacement of [3H]MSX-2 from recombinant human A2A adenosine receptor expressed in CHO cell membranes at 1 uM measured after 30 mins in presence of adenosine deaminase by liquid scintillation counting method relative to control
In short: (§2)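 Single-point competition binding at human AR subtype membranes, each against its own tritiated radioligand. The test compound is given at 1 μM, and the result is reported as percent inhibition of radioligand binding. The radioligand-specific footnotes give n = 3.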

[6] = molecular target: T5, Adenosine receptor A1 (Homo sapiens) (UniProt P30542); assay: Displacement of [3H]CCPA from recombinant human A1 adenosine receptor expressed in CHO cell membranes at 1 uM measured after 90 mins in presence of adenosine deaminase by liquid scintillation counting method relative to control; in short: as §2
T5 sequence (whole entry): T3 sequence (P30542 whole entry)

[7] = molecular target: T6, Adenosine receptor A3 (Homo sapiens) (UniProt P0DMS8); assay: Displacement of [3H]PSB-11 from recombinant human A3 adenosine receptor expressed in CHO cell membranes at 1 uM measured after 45 mins in presence of adenosine deaminase by liquid scintillation counting method relative to control; in short: as §2
T6 sequence (whole entry): T4 sequence (P0DMS8 whole entry)

Homo sapiens [8] = species: Homo sapiens; assay: Selectivity index, ratio of Ki for displacement of [3H]MSX-2 from recombinant human A2A adenosine receptor expressed in CHO cell membranes to Ki for displacement of [3H]PSB-603 from recombinant human A2B adenosine receptor expressed in CHO cell membranes
Homo sapiens [9] = species: Homo sapiens; assay: Selectivity index, ratio of Ki for displacement of [3H]CCPA from recombinant human A1 adenosine receptor expressed in CHO cell membranes to Ki for displacement of [3H]PSB-603 from recombinant human A2B adenosine receptor expressed in CHO cell membranes
Homo sapiens [10] = species: Homo sapiens; assay: Selectivity index, ratio of Ki for displacement of [3H]PSB-11 from recombinant human A3 adenosine receptor expressed in CHO cell membranes to Ki for displacement of [3H]PSB-603 from recombinant human A2B adenosine receptor expressed in CHO cell membranes
Adenosine receptor A2b [11] = molecular target: T7, Adenosine receptor A2b (Mus musculus, UniProt Q60614); assay: Displacement of [3H]PSB-603 from recombinant mouse A2B adenosine receptor expressed in CHO cell membranes measured after 75 mins in presence of adenosine deaminase by liquid scintillation counting method
T7 sequence (Q60614 whole entry): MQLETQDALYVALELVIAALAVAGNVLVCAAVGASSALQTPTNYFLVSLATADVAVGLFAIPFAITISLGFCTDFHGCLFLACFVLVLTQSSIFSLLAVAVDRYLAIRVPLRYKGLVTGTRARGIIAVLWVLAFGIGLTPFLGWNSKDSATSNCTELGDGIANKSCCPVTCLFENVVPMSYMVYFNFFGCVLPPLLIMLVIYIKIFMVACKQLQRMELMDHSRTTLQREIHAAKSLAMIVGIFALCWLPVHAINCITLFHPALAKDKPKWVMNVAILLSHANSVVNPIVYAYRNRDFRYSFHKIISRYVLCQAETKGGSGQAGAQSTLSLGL

Adenosine receptor A1 [12] = molecular target: T8, Adenosine receptor A1 (Mus musculus, UniProt Q60612); assay: Displacement of [3H]CCPA from recombinant mouse A1 adenosine receptor expressed in CHO cell membranes measured after 90 mins in presence of adenosine deaminase by liquid scintillation counting method
T8 sequence (Q60612 whole entry): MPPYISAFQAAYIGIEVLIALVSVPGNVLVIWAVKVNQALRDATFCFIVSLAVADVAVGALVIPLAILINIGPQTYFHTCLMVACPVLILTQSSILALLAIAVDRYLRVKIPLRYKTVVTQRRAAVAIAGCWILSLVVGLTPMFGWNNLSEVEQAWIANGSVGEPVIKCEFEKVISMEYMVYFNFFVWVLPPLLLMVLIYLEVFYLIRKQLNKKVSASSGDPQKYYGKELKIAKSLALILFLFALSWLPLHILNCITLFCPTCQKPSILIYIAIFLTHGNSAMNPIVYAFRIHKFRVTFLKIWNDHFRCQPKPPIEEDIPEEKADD

Adenosine receptor A3 [13] = molecular target: T9, Adenosine receptor A3 (Mus musculus, UniProt Q61618); assay: Displacement of [3H]NECA from recombinant mouse A3 adenosine receptor expressed in CHO cell membranes measured after 180 mins in presence of adenosine deaminase by liquid scintillation counting method
T9 sequence (Q61618 whole entry): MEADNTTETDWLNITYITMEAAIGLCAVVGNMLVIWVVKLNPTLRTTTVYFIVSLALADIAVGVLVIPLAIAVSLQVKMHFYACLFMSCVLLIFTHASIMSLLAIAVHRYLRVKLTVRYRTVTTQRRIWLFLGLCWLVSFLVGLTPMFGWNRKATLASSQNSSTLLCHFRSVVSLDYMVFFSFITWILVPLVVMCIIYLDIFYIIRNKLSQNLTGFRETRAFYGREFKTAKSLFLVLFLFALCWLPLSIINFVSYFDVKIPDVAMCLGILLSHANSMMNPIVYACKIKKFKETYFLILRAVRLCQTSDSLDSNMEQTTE

[14] = molecular target: T10, Adenosine receptor A3 (Mus musculus) (UniProt Q61618); assay: Displacement of [3H]NECA from recombinant mouse A3 adenosine receptor expressed in CHO cell membranes at 1 uM measured after 180 mins in presence of adenosine deaminase by liquid scintillation counting method relative to control
T10 sequence (whole entry): T9 sequence (Q61618 whole entry)

[15] = molecular target: T11, Adenosine receptor A2b (Homo sapiens) (UniProt P29275); assay: Competitive antagonist activity at recombinant human A2B adenosine receptor expressed in CHO cells assessed as reduction in NECA-induced […] cAMP accumulation preincubated for 10 mins followed by NECA stimulation for 15 mins […] and measured after 15 mins; type: functional, cell-based
T11 sequence (whole entry): T1 sequence (P29275 whole entry)

Mus musculus = species: Mus musculus; assay: Selectivity ratio of Ki for displacement of [3H]CCPA from recombinant mouse A1 adenosine receptor expressed in CHO cell membranes to Ki for displacement of [3H]PSB-603 from recombinant mouse A2B adenosine receptor expressed in CHO cell membranes
[16] = Selectivity ratio of Ki for displacement of [3H]PSB-603 from recombinant mouse A2B adenosine receptor expressed in CHO cell membranes to Ki for displacement of [3H]PSB-603 from recombinant human A2B adenosine receptor expressed in CHO cell membranes
Adenosine receptor A1 [17] = molecular target: T3, Adenosine receptor A1; assay: Displacement of [3H]DPCPX from recombinant human A1 adenosine receptor expressed in CHO cell membranes measured after 120 mins by topcount scintillation counting method
Adenosine receptor A2a [18] = molecular target: T2, Adenosine receptor A2a; assay: Displacement of [3H]ZM241385 from recombinant human A2A adenosine receptor expressed in CHO cell membranes measured after 60 mins by topcount scintillation counting method
Adenosine receptor A2b [19] = molecular target: T1, Adenosine receptor A2b; assay: Displacement of [3H]DPCPX from recombinant human A2B adenosine receptor expressed in HEK293 cell membranes measured after 60 mins by topcount scintillation counting method
Adenosine receptor A3 [20] = molecular target: T4, Adenosine receptor A3; assay: Displacement of [3H]MRE3008-F20 from recombinant human A3 adenosine receptor expressed in CHO cell membranes measured after 120 mins by topcount scintillation counting method
[21] = Semi-thermodynamic solubility of the compound at 200 uM after 24 hrs by LC/MS-based shake-flask method; type: physicochemical; details: read-out: Therm_solubility

## CCCn1c(=O)[nH]c2nc(-c3ccc(S(=O)(=O)N4CCN(c5cccc(Br)c5)CC4)cc3)[nH]c2c1=O
Adenosine receptor A2b [1]
  Ki: 0.234 nM
Adenosine receptor A2a [2]
  Ki: > 1000 nM
Adenosine receptor A1 [3]
  Ki: > 1000 nM
Adenosine receptor A3 [4]
  Ki: > 1000 nM
Adenosine receptor A2a [5]
  inhibition: 24%
[6]
  inhibition: -1%
[7]
  inhibition: 27%
Homo sapiens [8]
  Ratio Ki: > 4270
Homo sapiens [9]
  Ratio Ki: > 4270
Homo sapiens [10]
  Ratio Ki: > 4270

## CCCn1c(=O)[nH]c2nc(-c3ccc(S(=O)(=O)N4CCN(Cc5cccc(Br)c5)CC4)cc3)[nH]c2c1=O
Adenosine receptor A2b [1]
  Ki: 0.148 nM
Adenosine receptor A2a [2]
  Ki: 92.4 nM
Adenosine receptor A1 [3]
  Ki: 928 nM
Adenosine receptor A3 [4]
  Ki: > 1000 nM
Adenosine receptor A2b [11]
  Ki: 0.901 nM
Adenosine receptor A1 [12]
  Ki: 107 nM
Adenosine receptor A3 [13]
  Ki: > 1000 nM
[7]
  inhibition: 23%
Homo sapiens [8]
  Ratio Ki: 620
Homo sapiens [9]
  Ratio Ki: 620
[14]
  inhibition: 5%
[15]
  Kb: 0.201 nM
Mus musculus
  Ratio Ki: > 120
[16]
  Ratio Ki: 1.5 to 6

## O=C(Nc1nc2nn(CCCc3ccccc3)cc2c2nc(-c3ccco3)nn12)c1cccc2ccccc12
Adenosine receptor A1 [17]
  Ki: 1100 nM
Adenosine receptor A2a [18]
  Ki: 800 nM
Adenosine receptor A2b [19]
  Ki: 20 nM
Adenosine receptor A3 [20]
  Ki: 300 nM

## CCCn1c(=O)[nH]c2nc(-c3ccc(S(=O)(=O)N4CCN(Cc5ccc(Cl)cc5)CC4)cc3)[nH]c2c1=O
[21]
  solubility thermodynamic at 24 h, 200 µM: 3.2 µM (≈ 1.74 µg/mL)
